Here are results for 19 compounds from PubChem BioAssay.

Assay [1] in a line: S. cerevisiae growth inhibition in permissive medium (OD615), pilot counter-assay for S. cerevisiae lifespan shortening project, permissive growth control (AID 705;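 active = growth inhibition above 25% in both replicates, a cutoff set 3 SD above the mean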). The following applies: OD615, 24 h, at 10 µM, hits give high values. In a few lines: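 System: Engineered DeaD yeast | Buffer or medium: SC raffinose/galactose permissive medium | Doses: 10 µM single dose, 0.25% DMSO | Times: 24 h exposure, 30 °C | Measured by: OD615 turbidity read | Read-out: Yeast growth inhibition indicated by reduced 24 h OD615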

A short description of assay [2]: S. cerevisiae growth inhibition in restrictive medium, OD615, pilot screen, restrictive growth control, yeast lifespan reduction project (AID 706;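 active = growth inhibition above a set limit, 3 SD over mean compound inhibition, in both replicates, cut at about 43% in these data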;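 also: modified DeaD lifespan yeast strain shifted to restrictive glucose medium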). The following applies: OD615, 48 h, at 10 µM, hits give high values. A digest of the protocol: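 Assay system: engineered S. cerevisiae DeaD strain; Buffer or medium: CSMM-D glucose medium; Dosing: 10 µM compound, 0.25% DMSO; Times: cell pre-growth 4 h, compound exposure 48 h, 30 °C; Detection: absorbance (optical density) measured at 615 nm.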

A short description of assay [3]: doxorubicin toxicity protection in MRP-1 cells – H69AR cells, CellTiter-Glo, duplicate, MRP-1 activator project, pilot screen (AID 807;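 active = viability increase at or above a cutoff of the median across tested compounds plus 3 SD, cut at about 8.5% in these data, passing the limit was not always enough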;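 also: compound pretreatment 18-22 h then 72 h combined with doxorubicin; 0% = doxorubicin alone and 100% = vehicle without doxorubicin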). The following applies: H69AR viability with doxorubicin, CellTiter-Glo luminescence; at 10 µM; hits give high values. (In general: Cellular ATP, detected with luciferase, serves as a proxy for viable cell number.)
Assay [4] can be described thus: viability of HCT116 without oncogenic beta-catenin – human colon tumor cells, pilot screen (AID 823;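 active = cell viability at or below a set limit in both duplicate runs, the limit being the all-compound median minus 4 SD, cut at about 23% in these data, passing the limit was not always enough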;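 also: 0% = wells killed by 20 µM Hyamine and 100% = untreated DMSO cell wells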). The following applies: HCT116 beta-catenin knockout viability, CellTiter-Glo, 60 h; at 10 µM; hits give low values.
A short description of assay [5]: viability of PTEN-null HCT116 cells – cell-based, HCT116 clonal line, CellTiter-Glo, pilot screen (AID 824;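 active = viability at or below 27.92% in each of two runs, the all-compound median minus 4 SD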;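 also: 0% = 20 µM Hyamine control and 100% = vehicle cell control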). Particulars: HCT116 PTEN-deleted viability, 60 h, at 10 µM, hits give low values.
A short description of assay [6]: RAM pathway blockade in budding yeast – dse1pr::URA3 reporter, 5-FOA selection, pilot screen (AID 869).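 Also: 0% = DMSO wells with no growth and 100% = 10 µM 1-NA-PP1 with full growth; RAM network block rescues cells from 5-FOA so hits raise OD615 growth.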 The following applies: S. cerevisiae dse1pr::URA3 5-FOA growth, OD615, 2 d; at 10 µM; hits give high values; strain carries analog-sensitive mutant Cbk1 kinase.

A number with no mark means an inactive call. Results filed as inconclusive are left out. The source made the active and inactive calls.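 The calls were made as follows, unless noted: active = inhibition over a set limit, the all-compound mean plus 3 SD, in both replicate runs; inconclusive = over that limit in just one replicate run; inactive = at or under that limit in both runs.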

For the compound `Cn1c(-n2c(CCCN3C(=O)c4ccccc4C3=O)nc3ccccc3c2=O)nc2ccccc21`, the growth inhibition is -1.74% in assay [1] and 2.53% in assay [2]. In addition, the viability increase in assay [3] was -3.91%. The viability (as a rule, a read-out of living cells in per cent, often relative to untreated cells) in assay [4] is 84.5%; in assay [5], 87.2%. Also, in assay [6], the inhibition (as a rule, the change of the read-out against control, counted positive when it falls) was 2.62%.

In the case of `Cc1cc(NC(=O)c2noc3c2CCc2ccccc2-3)n(-c2ccccc2)n1`, the results for the growth inhibition in assay [1] and in assay [2] were -11.9% and -2.05%, respectively. Further, the viability increase in assay [3] was -2.71%. The viability in assay [4] was 94.9%; in assay [5], 98.3%. Also, in assay [6], the inhibition was 2.88%.

As for `O=C(Cn1cc2c(n1)CCCC2)NCc1ccccn1`, the values for the growth inhibition in assay [1] and in assay [2] were -2.39% and 2.25%, respectively. Moreover, the viability increase in assay [3] was -0.85%. Also, the viability is 104% in assay [4] and 106% in assay [5]. Further, the inhibition in assay [6] is 0.72%.

For the compound `COc1ccccc1N1CCN(C(=O)c2cc3c(-c4ccc(Cl)cc4)nn(C)c3s2)CC1`, the growth inhibition in assay [1] was -1.53%; in assay [2] it was 13.8%. Also, in assay [3], the viability increase is -4.63%. The figures for the viability in assay [4] and in assay [5] were 60.8% and 47.9%, respectively. The inhibition in assay [6] was 2.8%.

As for `Cc1cc(C)n(-c2nc3ccccc3nc2Nc2ccc3c(c2)OCO3)n1`, the growth inhibition in assay [1] was -18.7%; in assay [2], 1.25%. Besides, in assay [3], the viability increase is 6.2%. Moreover, the viability in assay [4] was 87.7%; in assay [5], 81.7%. The inhibition in assay [6] was 6.39% (active).

As for `O=C1CCCN1CCCNc1ncnc2c1cnn2-c1ccc(Cl)cc1`, the growth inhibition is 0.48% in assay [1] and 1.48% in assay [2]. The viability increase in assay [3] was -0.95%. In addition, the results for the viability in assay [4] and in assay [5] were 85% and 77%, respectively. In addition, in assay [6], the inhibition was 1.3%.

For `CCOC(=O)c1[nH]c(C)c(C(=O)N2CCOCC2)c1C`, the figures for the growth inhibition in assay [1] and in assay [2] were -6.62% and -4.17%, respectively. In addition, in assay [3], the viability increase is -0.92%. For the same compound, the viability in assay [4] is 109%; in assay [5], 104%. In assay [6], the inhibition was 3.29%.

As to `CN(Cc1ccccc1)c1oc(COc2ccccc2F)nc1C#N`, the growth inhibition in assay [1] was -1.62%; in assay [2], -8.97%. Moreover, the viability increase in assay [3] was 2.94%. Besides, the viability in assay [4] is 80.2%; in assay [5] it was 80.9%. Besides, in assay [6], the inhibition is 1.07%.

For `CCC(Sc1nc2c(cnn2-c2ccccc2)c(=O)[nH]1)C(=O)OC` (centres undefined), the growth inhibition in assay [1] is -17.3%; in assay [2] it was -17.4%. In addition, the viability increase in assay [3] is -1.58%. In addition, the viability is 91.8% in assay [4] and 91.5% in assay [5]. Besides, the inhibition in assay [6] is 0.65%.

In the case of `COC(=O)CSc1nc2ccc(NC(=O)CSc3nnnn3Cc3ccccc3)cc2s1`, the growth inhibition is -3.46% in assay [1] and 13.8% in assay [2]. Further, the viability increase in assay [3] was 1.67%. The viability in assay [4] is 87.2%; in assay [5] it was 96.9%. Also, the inhibition in assay [6] is 4.05%.

With `Cc1noc(/C=C/N(C)C)c1S(=O)(=O)N1CCCC(C(=O)NCc2cccs2)C1` (centres undefined), the growth inhibition in assay [1] is 2%; in assay [2] it was -3.34%. The viability increase in assay [3] was 10.6% (active). For the same compound, the viability is 93.2% in assay [4] and 88.5% in assay [5]. In assay [6], the inhibition is 0.21%.

For the compound `Cn1c(SCc2ccccc2Cl)nnc1-c1cnccn1`, the growth inhibition is -2.59% in assay [1] and -7.88% in assay [2]. In addition, in assay [3], the viability increase was -1.15%. Besides, the viability in assay [4] was 103%; in assay [5], 102%. For the same compound, in assay [6], the inhibition is 2.44%.

Consider `CCCCOc1ccccc1C1NC(=O)NC(C)=C1C(=O)OCCOC` (centres undefined), for which the values for the growth inhibition in assay [1] and in assay [2] were -16% and -16.6%, respectively. Also, the viability increase in assay [3] is -2.89%. In addition, the viability in assay [4] is 92.9%; in assay [5], 88.1%. Further, the inhibition in assay [6] was 2.28%.

With `CC(C)Oc1ccc(NC(=O)Oc2ccccc2)cc1`, the growth inhibition in assay [1] is -4.28%; in assay [2], -8.55%. Moreover, the viability increase in assay [3] was -0.53%. The viability in assay [4] is 97.4%; in assay [5], 96.8%. The inhibition in assay [6] is 2.38%.

With `Nc1ccc(S(=O)(=O)N2CCCc3ccccc32)cc1`, the values for the growth inhibition in assay [1] and in assay [2] were -18.7% and -24%, respectively. Also, the viability increase in assay [3] was -3.42%. For the same compound, the viability in assay [4] and in assay [5] was 83% in each case. The inhibition in assay [6] is 1.49%.

As to `CCOc1ccc(-c2nc(CSCC(=O)N3CCN(c4cccc(OC)c4)CC3)c(C)o2)cc1`, the results for the growth inhibition in assay [1] and in assay [2] were 5.25% and 19.7%, respectively. In addition, the viability increase in assay [3] is -2.52%. Further, the results for the viability in assay [4] and in assay [5] were 34% and 47.4%, respectively. For the same compound, in assay [6], the inhibition was 1.53%.

Take `CCOc1ccc(CN2CCNC(=O)C2CC(=O)OC)cc1` (centres undefined): the figures for the growth inhibition in assay [1] and in assay [2] were 0.415% and -7.59%, respectively. Also, the viability increase in assay [3] is -0.51%. Also, the viability is 98.7% in assay [4] and 102% in assay [5]. Further, the inhibition in assay [6] was 1.59%.

As to `O=C(Cn1c(=O)sc2ccccc21)NCc1ccccn1`, the growth inhibition in assay [1] is 1.44%; in assay [2], -6.78%. Moreover, the viability increase in assay [3] was -1.78%. The viability is 104% in assay [4] and 93.4% in assay [5]. Moreover, in assay [6], the inhibition was 1.19%.

For the compound `CCc1ccccc1S(=O)(=O)Cc1ccc(C(=O)N2CCN(c3ccccc3OC)CC2)o1`, the growth inhibition was -12.5% in assay [1] and -21.1% in assay [2]. For the same compound, the viability increase in assay [3] is -2.86%. Further, the viability was 37% in assay [4] and 43.5% in assay [5]. Also, in assay [6], the inhibition was 1.31%.
